Rows were chosen to be rich in hits. Some 3.4% of all compounds tested hit in one or more screens of this group.
Runt-SMMHC FRET: inhibitors of RUNX1 Runt–CBFb-SMMHC binding, primary screen, biochemical, FRET, Cerulean-Runt, Venus-CBFb-SMMHC, uHTS. hit rate 0.74% among 220,000. Cerulean-Runt/Venus-CBFb-SMMHC FRET ratio 530/480, 1 h. inhibition, % at 20 µM. Runt-related transcription factor 1 (Homo sapiens) + Core-binding factor subunit beta …. AID 1434, 2008;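 active = mean inhibition across duplicate retests at 20 µM reaching about 50%, limit read from the data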;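 note: 0% = DMSO wells and 100% = wells with excess untagged CBFb-SMMHC; inhibitors lower the FRET ratio by blocking Runt binding to CBFb-SMMHC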
RanGTP-Imp inh: inhibitors of RanGTP-importin-beta interaction, primary screen, biochemical, FRET, CFP-Ran, YFP-importin-beta, homogeneous; hit rate 1.1% among 300,000; Ran GTPase (GTP-bound) - importin-beta complex; cell-free CFP-Ran/YFP-importin-beta FRET ratio; inhibition, % (test concentration not listed);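 active = more than half of the replicate wells show a fall in the fluorescence ratio signal beyond about 16%, limit read from the data, passing the limit was not always enough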;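 note: 0% = DMSO wells and 100% = Ran loaded with GDP instead of GTP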
Runt-CBFb FRET: inhibitors of RUNX1 Runt–CBFb binding, primary screen, biochemical, FRET, Cerulean-Runt, Venus-CBFb, uHTS; inhibition, % at 20 µM; Cerulean-Runt/Venus-CBFb FRET ratio 530/480, 1 h; hit rate 0.46% among 220,000; AID 1496, 2009;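 active = inhibition over about 50% at 20 µM in the single-dose screen, limit read from the data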;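 note: 0% = DMSO wells and 100% = excess unlabeled CBFb competitor control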
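Buffer or medium: Tris pH 7.5 buffer with BSA. Assay system: Cerulean-labeled Runt domain protein. Amount: each fluorescent fusion protein 100 nM. Read-out basis: loss of energy transfer signal. Incubation: 1 h compound exposure, room temperature. Probe or stimulus: Venus-CBFb binding partner, 100 nM. Detection: FRET, excitation 422 nm, emission at 530 and 480 nm.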
Efa HMGR inh: inhibitors of E. faecalis class II HMGR, primary screen, biochemical, Enterococcus faecalis. AID 1066, 2008. inhibition, % at 10 µM. HMG-CoA reductase (Enterococcus faecalis, mvaE). purified E. faecalis HMGR, NADPH absorbance 340 nm kinetic. hit rate 0.41% among 190,000;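 active = inhibition above a set limit, the median over all tested compounds plus 3 SD, cut at about 9.5% in these data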;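 note: enzyme runs in reverse so mevalonate oxidation gives rising NADPH absorbance; 0% = complete reaction with DMSO and 100% = background rate lacking mevalonate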
PHOSPHO1 block: PubChem AID 1565 | inhibition, % at 13.3 µM | recombinant PHOSPHO1, absorbance phosphatase assay | Phosphoethanolamine/phosphocholine phosphatase (Homo sapiens), Q8TCT1 | hit rate 1.1% among 290,000; in the data active = inhibition above about 60%
Wee1 degr inh: Wee1 degradation inhibitors, primary screen, cell-based, HeLa, Wee1K328M-luciferase, luminescence; Wee1-like protein kinase (Homo sapiens), P30291; HeLa Luc-Wee1K328M stability; 100% = proteasome inhibitor MG132 effect; reporter increase, % at 5 µM; hit rate 1.2% among 220,000; AID 1321, 2008;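 active = activation above the mean of all tested compounds plus 3 SD, set per screening run, cut at about 8.8% in these data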;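 note: cells exposed to compound for 20 h before luminescence read; 0% = DMSO alone and 100% = MG132 at 30 µM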
Target sequence (P30291 whole entry K328M): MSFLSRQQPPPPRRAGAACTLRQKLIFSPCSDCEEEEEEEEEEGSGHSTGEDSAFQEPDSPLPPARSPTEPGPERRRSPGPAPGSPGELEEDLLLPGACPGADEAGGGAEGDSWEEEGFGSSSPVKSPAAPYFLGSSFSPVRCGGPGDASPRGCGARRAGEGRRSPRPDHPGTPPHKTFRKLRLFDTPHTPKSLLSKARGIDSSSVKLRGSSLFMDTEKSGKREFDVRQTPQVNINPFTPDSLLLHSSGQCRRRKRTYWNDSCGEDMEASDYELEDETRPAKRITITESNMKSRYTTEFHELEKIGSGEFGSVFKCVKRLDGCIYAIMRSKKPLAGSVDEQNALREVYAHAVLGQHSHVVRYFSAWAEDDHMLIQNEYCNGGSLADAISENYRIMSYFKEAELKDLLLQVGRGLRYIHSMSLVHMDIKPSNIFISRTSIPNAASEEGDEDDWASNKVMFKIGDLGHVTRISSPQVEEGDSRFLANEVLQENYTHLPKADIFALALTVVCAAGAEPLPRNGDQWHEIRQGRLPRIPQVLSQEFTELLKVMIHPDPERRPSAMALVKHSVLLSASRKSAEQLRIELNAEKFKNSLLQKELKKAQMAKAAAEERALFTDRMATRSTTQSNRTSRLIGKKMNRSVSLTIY
Active calls of the source: *; ? = inconclusive; . = no result given.

SMILES	Runt-SMMHC FRET	RanGTP-Imp inh	Runt-CBFb FRET	Efa HMGR inh	PHOSPHO1 block	Wee1 degr inh
Cc1oc(-c2ccc(Cl)cc2)cc1-c1nn2c(-c3ccco3)nnc2s1	8	.	21	.	92*	.
Cn1c(=O)c2c(ncn2CCOc2ccc(Br)cc2)n(C)c1=O	.	0	.	.	26	.
COc1ccc(C(=O)Nc2cc(=O)[nH]c3ncnn23)cc1	-1	4	1	.	41	3
CCOC(=O)c1cnn(-c2cc(C(C)(C)C)nc3c(-c4ccccc4)c(C)nn23)c1N	-10	2	-5	2	0	4
CC(=O)c1c(C)[nH]c(C(=O)NCc2ccccc2)c1C	3	-5	50*	-1	7	1
COc1ccc(-n2c(=S)[nH]c3cc(C(=O)NCc4ccco4)ccc3c2=O)c(OC)c1	0	1	2	1	21	2
CCCNC(=O)NC(=O)CN1C(=O)NC(C)(c2ccc3ccccc3c2)C1=O (stereo unspecified)	.	4	.	.	4	.
O=c1c2sc(-c3ccccc3)cc2nc2n1CCC2	-7	0	-1	-1	-23	4
CC1Cc2ccccc2N1Cc1nc2scc(-c3cccs3)c2c(=O)[nH]1 (stereo unspecified)	-20	3	-6	-3	88*	2
COCCn1c(C)cc2c(c1=O)C(c1ccco1)C(C#N)=C(N)O2 (stereo unspecified)	117*	8	112*	1	13	3
CCn1nc(C(=O)OCC(=O)NCCN2C(=O)CSC2=O)c2ccccc2c1=O	2	3	1	-3	72*	-1
O=C(Nc1ccc(N2CCOCC2)c(Cl)c1)c1cccnc1	-3	-2	-2	1	34	-2
COc1ccc(CCN2C(=O)NC(NS(=O)(=O)c3ccc(NC(C)=O)cc3)(C(F)(F)F)C2=O)cc1OC (stereo unspecified)	-2	1	0	-4	64*	0
COC(=O)Cn1c(O)c(N=NC(=O)c2ccc3c(c2)OCO3)c2ccccc21	1	-2	-2	-1	-17	-1
NC(=O)c1c(NC(=O)c2c(F)cccc2F)sc2c1CCN(Cc1ccccc1)C2	.	163*	.	.	25	.
CC(=O)c1c(N2CCN(CCO)CC2)nc(=S)n(-c2ccccc2)c1C	92*	62*	65*	-3	11	0
Cc1cc(=O)oc(C)c1C(=O)Nc1cccnc1Cl	-5	-3	2	.	26	1
COCCn1c(-c2cc(OC)c(OC)c(OC)c2)nc2nc3ccccc3nc21	2	.	1	.	-25	.
CS(=O)(=O)c1ccc(C(=O)OC2CCOC2=O)cc1[N+](=O)[O-] (stereo unspecified)	.	1	.	.	22	.
Cc1c(CC(=O)NCCCO)c(=O)oc2cc3c(cc12)CCC(C)(C)O3	.	0	.	.	22	.
CC(C)c1ccc(C(C)NCCS(=O)(=O)c2ccc(Cl)cc2)cc1 (stereo unspecified)	.	-2	.	.	73*	.
COc1cc(OC)nc(/N=C/N(C)C)n1	-5	.	1	6	34	33*
CCCCC(=O)Nc1nn(C)c2nc3c(C)cccc3cc12	43	8	22	2	-2	-2
COC(=O)c1c(C)oc(C)c1S(=O)(=O)NCc1cccs1	1	2	1	.	12	-3
O=c1[nH]c(-c2cccnc2)nc2ccccc12	5	-2	-2	0	21	0
SMILES	Runt-SMMHC FRET	RanGTP-Imp inh	Runt-CBFb FRET	Efa HMGR inh	PHOSPHO1 block	Wee1 degr inh
Cc1ccc(N2C(=O)[C@@H]3[C@H](C2=O)C2CCCN2[C@@H]3C(=O)c2ccccc2)cc1 (stereo partly specified)	-18	-5	-1	4	-29	0
N=c1c(C(=O)NCc2ccc(F)cc2)cc2c(=O)n3ccccc3nc2n1Cc1ccco1	.	3	69*	-3	-3	2
Oc1sc(C=Nc2ccccc2)c2ccccc12	-112	1	-35	-5	65*	1
O=[N+]([O-])c1cc(S(=O)(=O)N2CCOCC2)ccc1N1CCCC1	-3	-1	4	-3	42	0
COc1cccc(C2=CC(c3ccc(N(C)C)cc3)n3nnnc3N2)c1 (stereo unspecified)	-27	-11	2	-2	63*	0
COc1ccc(Cl)cc1NC(=O)CN(C)C(=O)c1cn(-c2ccccc2)nc1-c1cccnc1	.	0	.	.	.	.
O=S(=O)(c1ccccc1)N1CCC(O)(CSc2ccc(F)cc2)CC1	0	0	-1	-2	37	-2
CCOc1ccc(CCNC(=O)COC(=O)/C=C/c2ccccc2OC)cc1OCC	.	-6	.	.	.	.
CCCCCCC(=O)Nc1nc(C)c(-c2csc(Nc3ccc(Cl)cc3)n2)s1	1	-2	6	-7	72*	0
CC(C)(C)OC(=O)NNC(=S)NCc1ccc(Cl)cc1	1	0	-5	-8	73*	1
CCOC(=O)C1=C(Cc2ccc(OC)cc2)C(=O)c2ccccc2C1=O	-2	.	17	1	71*	4
COc1ccc(C2=NN(C(=O)c3ccccc3)C(c3ccc(OC)c(OC)c3)C2)c(OC(C)=O)c1 (stereo unspecified)	.	-3	.	.	.	.
C[C@@H]1CC[C@@]2(O[C@@H](CCO)C[C@@H](O)[C@@H]2O)O1	.	0	.	.	.	.
OCCCNC(=S)Nc1ccc2nc(-c3ccccn3)c(-c3ccccn3)nc2c1	-17	36*	-2	-1	-67	4
CCn1c(COc2cc(C)cc(C)c2)nnc1SCC(=O)N1CCN(c2ccccc2)CC1	1	2	-7	-2	73*	-4
CC(=O)Nc1ccc(N2CCc3c(C)c(C#N)c4nc5ccccc5n4c32)cc1	81*	110*	4	3	6	0
CC(C)CNC(=O)NC(=O)COc1ncnc2sccc12	-7	?	-2	-3	34	9.4*
O=C(O)c1cc(-c2ccc3c(c2)OCCO3)n[nH]1	1	1	-1	6	60*	0
O=C(Cc1cccs1)NNC(=O)C12CC3CC(CC(C3)C1)C2	-1	-1	1	-2	61*	-3
Cc1[nH]c2ccccc2c1C(=O)C(=O)N1CCN(C)CC1	1	0	-2	-3	68*	-2
Cc1ccc(C)c(NC(=O)CN(C)C(=O)c2ccccc2OCc2ccc(Cl)cc2)c1	.	0	.	.	.	.
COC(=O)c1ccc(N2CCN(C)CC2)c(NC(=O)c2sc3ccccc3c2Cl)c1	.	4	.	.	.	.
O=C(O)c1ccc(C(=O)c2ccc3c(c2)C(=O)N(CC2CCCO2)C3=O)cc1 (stereo unspecified)	.	3	.	4	-15	10*
Cc1cc(=O)oc2c(CN(C)Cc3ccccc3)c(O)ccc12	82*	6	36	5	4	4

Screening results from PubChem.
